Reference: ChEMBL document CHEMBL3822423 (J Med Chem, 2016)
Values after ≈ are worked out from the molar mass of the structure shown. Active and inactive are the calls of the source. The rule behind the calls is not given here.

Assays:
[1] = tested on: Micrococcus luteus; assay: Antibacterial activity against Micrococcus luteus ATCC 4698 after 18 to 24 hrs; assay type: functional; conditions: NCTC 2665
[2] = tested on: Staphylococcus aureus; assay: Antibacterial activity against methicillin-resistant Staphylococcus aureus N315 after 18 to 24 hrs; assay type: functional
[3] = tested on: Staphylococcus aureus; assay: Antibacterial activity against Staphylococcus aureus ATCC 25923 after 18 to 24 hrs; assay type: functional
[4] = tested on: Bacillus spizizenii; assay: Antibacterial activity against Bacillus subtilis ATCC 6633 after 18 to 24 hrs; assay type: functional
[5] = tested on: Pseudomonas aeruginosa; assay: Antibacterial activity against Pseudomonas aeruginosa ATCC 9027 after 18 to 24 hrs; assay type: functional
[6] = tested on: Escherichia coli; assay: Antibacterial activity against Escherichia coli ATCC 25922 after 18 to 24 hrs; assay type: functional
[7] = tested on: Eberthella typhosa; assay: (§1) Antibacterial activity against Eberthella typhosa ATCC 14028 after 18 to 24 hrs; assay type: functional
[8] = tested on: Bacillus; assay: Antibacterial activity against Bacillus proteus ATCC 13315 after 18 to 24 hrs; assay type: functional
[9] = Cytotoxicity against human LO2 cells assessed as cell viability at 512 ug/mL after 72 hrs by MTT assay; assay type: cell-based; conditions: l02, 72 h
Outline: (§2)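 PC12 and human hepatocyte LO2 cells were exposed to compound at 8–512 µg/mL in twofold steps. Viability was read by colorimetric MTT assay, with norfloxacin as positive control. Each value is the mean of three replicates.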

[10] = Cytotoxicity against rat PC12 cells assessed as reduction in cell viability at 128 ug/mL after 72 hrs by MTT assay; assay type: cell-based; conditions: pc-12, 72 h; outline: as §2
[11] = Cytotoxicity against human LO2 cells assessed as reduction in cell viability at 128 ug/mL after 72 hrs by MTT assay; assay type: cell-based; conditions: l02, 72 h; outline: as §2
[12] = Cytotoxicity against rat PC12 cells assessed as reduction in cell viability at 256 ug/mL after 72 hrs by MTT assay; assay type: cell-based; conditions: pc-12, 72 h; outline: as §2
[13] = Cytotoxicity against human LO2 cells assessed as reduction in cell viability at 256 ug/mL after 72 hrs by MTT assay; assay type: cell-based; conditions: l02, 72 h; outline: as §2
[14] = Inhibition of Escherichia coli DNA gyrase assessed as reduction in enzyme-mediated supercoiling of pBR322 DNA after 1.5 hrs by agarose gel electrophoresis method
[15] = as §1; assay type: functional
[16] = tested on: Calf thymus DNA; assay: Binding affinity to calf thymus double stranded DNA assessed as hypochromic effect in absence of Mg2+ ion by […] spectroscopic analysis; assay type: nucleic-acid assay; conditions: Bos taurus
[17] = tested on: Staphylococcus aureus; assay: Antibacterial activity against methicillin/quinolone-resistant Staphylococcus aureus ATCC 700699; assay type: functional
[18] = Cytotoxicity against rat PC12 cells assessed as cell viability at 512 ug/mL after 72 hrs by MTT assay; assay type: cell-based; conditions: pc-12, 72 h; outline: as §2
[19] = target: T1, Albumin (Homo sapiens, UniProt P02768); assay: Binding affinity to human serum albumin at pH 7.4 at 288 K by Scatchard plot analysis; assay type: ADME; conditions: isolated protein
T1 sequence (P02768 whole entry): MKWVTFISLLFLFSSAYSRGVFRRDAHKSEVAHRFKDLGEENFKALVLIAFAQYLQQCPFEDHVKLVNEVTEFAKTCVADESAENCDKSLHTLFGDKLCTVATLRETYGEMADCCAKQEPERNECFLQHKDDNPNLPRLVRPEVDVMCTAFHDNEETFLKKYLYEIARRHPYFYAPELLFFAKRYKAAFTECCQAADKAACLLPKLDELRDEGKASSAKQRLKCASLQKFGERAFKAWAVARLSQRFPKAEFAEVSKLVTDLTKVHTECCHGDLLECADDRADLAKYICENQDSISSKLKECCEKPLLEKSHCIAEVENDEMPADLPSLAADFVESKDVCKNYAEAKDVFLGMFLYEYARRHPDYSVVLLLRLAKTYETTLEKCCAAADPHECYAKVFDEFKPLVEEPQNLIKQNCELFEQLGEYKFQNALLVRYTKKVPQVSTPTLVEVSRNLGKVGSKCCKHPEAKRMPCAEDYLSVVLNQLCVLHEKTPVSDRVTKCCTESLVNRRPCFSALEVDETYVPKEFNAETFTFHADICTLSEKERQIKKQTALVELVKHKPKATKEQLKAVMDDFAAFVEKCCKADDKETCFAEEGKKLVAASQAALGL
Outline: (§3)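 Scatchard treatment of the HSA fluorescence-quenching titration in pH 7.4 solution (excitation 295 nm) at each temperature. It gave the binding constant Kb and the number of binding sites n, with fit correlation R and SD.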

[20] = target: T1, Albumin; assay: Binding affinity to human serum albumin at pH 7.4 at 303 K by Scatchard plot analysis; assay type: ADME; conditions: isolated protein; outline: as §3
[21] = target: T1, Albumin; assay: Binding affinity to human serum albumin at pH 7.4 at 310 K by Scatchard plot analysis; assay type: ADME; conditions: isolated protein; outline: as §3
[22] = tested on: Staphylococcus aureus; assay: Binding affinity to methicillin-resistant Staphylococcus aureus double stranded genomic DNA assessed as hypochromic effect by spectroscopic analysis
Outline: (§4)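 MRSA genomic DNA stock was quantified by absorbance at 260 nm, using ε260 = 6600 L mol⁻¹ cm⁻¹ (as molarity of phosphate). Purity was checked by the A260/A280 ratio.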

[23] = tested on: Staphylococcus aureus; assay: Electrostatic binding to methicillin-resistant Staphylococcus aureus double stranded genomic DNA assessed as Stern-Volmer constant in presence of potassium iodide by steady state quenching analysis; outline: as §4
[24] = tested on: Staphylococcus aureus; assay: Binding affinity to methicillin-resistant Staphylococcus aureus double stranded genomic DNA assessed as decrease in fluorescence intensity in absence of Cu2+ ions by spectrofluorometric analysis; outline: as §4
[25] = tested on: Staphylococcus aureus; assay: Binding affinity to methicillin-resistant Staphylococcus aureus double stranded genomic DNA assessed as decrease in fluorescence intensity at 2.23 x 10^-5M in presence of 20 x 10^-5 M Cu2+ ions by spectrofluorometric analysis; outline: as §4
[26] = tested on: Staphylococcus aureus; assay: Binding affinity to methicillin-resistant Staphylococcus aureus double stranded genomic DNA assessed as decrease in fluorescence intensity at 2.23 x 10^-5 M in presence of 0.4 x 10^-6 M Cu2+ ions by spectrofluorometric analysis; outline: as §4
[27] = Cytotoxicity against rat PC12 cells assessed as cell viability at <512 ug/mL after 72 hrs by MTT assay relative to control; assay type: cell-based, PC-12; conditions: read-out: Activity; outline: as §2
[28] = Cytotoxicity against human LO2 cells assessed as cell viability at <512 ug/mL after 72 hrs by MTT assay relative to control; assay type: cell-based, L02; conditions: read-out: Activity; outline: as §2
[29] = tested on: Staphylococcus aureus; assay: Binding affinity to methicillin-resistant Staphylococcus aureus […] genomic DNA assessed as decrease in fluorescence intensity at 2 x 10^-5M at 294 K by spectrofluorometric analysis; outline: as §4
[30] = Binding affinity to 4.69 x 10^-5 M Cu2+ at 2.23 x 10^-5 M at pH 7.4 by spectrofluorimetric method
[31] = Binding affinity to 0 to 6.03 x 10^-5 M Cu2+ assessed as 1:1 compound/metal ion complex formation at 2.23 x 10^-5 M at pH 7.4 by spectrofluorimetric method
[32] = tested on: Bacillus; assay: Potency index, ratio of norfloxacin MIC to compound MIC for Bacillus proteus ATCC 13315; assay type: functional
[33] = tested on: Eberthella typhosa; assay: Potency index, ratio of norfloxacin MIC to compound MIC for Eberthella typhosa ATCC 14028; assay type: functional

Compound: CCn1cc(-c2csc(N)n2)c(=O)c2cc(F)cc(F)c21
- MIC [1]: 256 µg/mL (≈ 833 µM)
- MIC [2]: inactive
- MIC [3]: inactive
- MIC [4]: inactive
- MIC [5]: inactive
- MIC [6]: 64 µg/mL (≈ 208 µM)
- MIC [7]: inactive
- MIC [8]: inactive

Compound: CCn1cc(C(=O)O)c(=O)c2cc(F)c(N3CCNCC3)cc21 [NORFLOXACIN]
- MIC [1]: 2.7 µg/mL (≈ 8.46 µM)
- MIC [2]: 10.7 µg/mL (≈ 33.5 µM)
- MIC [3]: 0.8 µg/mL (≈ 2.51 µM)
- MIC [4]: 1.3 µg/mL (≈ 4.07 µM)
- MIC [5]: 1.7 µg/mL (≈ 5.32 µM)
- MIC [6]: 4.3 µg/mL (≈ 13.5 µM)
- Activity [9]: Toxic
- Activity [10]: Toxic
- Activity [11]: Toxic
- Activity [12]: Toxic
- Activity [13]: Toxic
- IC50 [14]: 18.2 µM
- MIC [15]: 5.3 µg/mL (≈ 16.6 µM)
- MIC [8]: 13.3 µg/mL (≈ 41.6 µM)
- Activity [16]: 16%

Compound: CCn1cc(-c2csc(N)n2)c(=O)c2cc(N3CCN(C(=O)OC(C)(C)C)CC3)c(Cl)cc21
- MIC [1]: 53.2 µg/mL (≈ 109 µM)
- MIC [2]: 32 µg/mL (≈ 65.3 µM)
- MIC [3]: 128 µg/mL (≈ 261 µM)
- MIC [4]: 21.3 µg/mL (≈ 43.5 µM)
- MIC [5]: 8 µg/mL (≈ 16.3 µM)
- MIC [6]: 10.7 µg/mL (≈ 21.8 µM)
- MIC [7]: inactive
- MIC [8]: 32 µg/mL (≈ 65.3 µM)

Compound: CCn1cc(-c2csc(N)n2)c(=O)c2cc(N3CCCC3)c(Cl)cc21
- MIC [1]: 2.7 µg/mL (≈ 7.2 µM)
- MIC [2]: 0.8 µg/mL (≈ 2.13 µM)
- MIC [3]: 0.6 µg/mL (≈ 1.6 µM)
- MIC [4]: 1.3 µg/mL (≈ 3.47 µM)
- MIC [5]: 0.5 µg/mL (≈ 1.33 µM)
- MIC [6]: 0.8 µg/mL (≈ 2.13 µM)
- MIC [17]: 16 µg/mL (≈ 42.7 µM)
- Activity [18]: Non-toxic
- Activity [9]: Non-toxic
- Activity [10]: Non-toxic
- Activity [11]: Non-toxic
- Activity [12]: Non-toxic
- Activity [13]: Non-toxic
- IC50 [14]: 11.5 µM
- Kb [19]: 0.726 ×10⁵ L/mol
- Kb [20]: 0.701 ×10⁵ L/mol
- Kb [21]: 0.656 ×10⁵ L/mol
- Activity [22]: 11.4%
- KSV [23]: 30.1 M⁻¹
- Activity [24]: inactive
- Activity [25]: Active
- Activity [26]: Active
- MIC [15]: 2 µg/mL (≈ 5.33 µM)
- MIC [8]: 1 µg/mL (≈ 2.67 µM)
- viability at 72 h [27]: > 88%
- viability at 72 h [28]: > 88%
- Activity [29]: Active
- Activity [30]: Active
- Activity [31]: Active

Compound: CCn1cc(-c2csc(N)n2)c(=O)c2cc(F)c(F)cc21
- MIC [1]: 5.3 µg/mL (≈ 17.2 µM)
- MIC [2]: 213 µg/mL (≈ 694 µM)
- MIC [3]: 0.8 µg/mL (≈ 2.6 µM)
- MIC [4]: 26.7 µg/mL (≈ 86.9 µM)
- MIC [5]: 78.6 µg/mL (≈ 256 µM)
- MIC [6]: 256 µg/mL (≈ 833 µM)
- MIC [15]: 1.2 µg/mL (≈ 3.9 µM)
- MIC [8]: 0.6 µg/mL (≈ 1.95 µM)
- Ratio [32]: 22
- Ratio [33]: 4

Compound: CCn1cc(-c2csc(N)n2)c(=O)c2cccc(F)c21
- MIC [1]: 2.7 µg/mL (≈ 9.33 µM)
- MIC [2]: inactive
- MIC [3]: inactive
- MIC [4]: 13.3 µg/mL (≈ 46 µM)
- MIC [5]: 24 µg/mL (≈ 82.9 µM)
- MIC [6]: 9.3 µg/mL (≈ 32.1 µM)
- MIC [7]: inactive
- MIC [8]: 256 µg/mL (≈ 885 µM)

Compound: CCn1cc(-c2csc(N)n2)c(=O)c2cc(N3CCNCC3)c(Cl)cc21
- MIC [1]: 32 µg/mL (≈ 82.1 µM)
- MIC [2]: inactive
- MIC [3]: 8 µg/mL (≈ 20.5 µM)
- MIC [4]: 2 µg/mL (≈ 5.13 µM)
- MIC [5]: 10.7 µg/mL (≈ 27.4 µM)
- MIC [6]: 128 µg/mL (≈ 328 µM)
- MIC [15]: 8 µg/mL (≈ 20.5 µM)
- MIC [8]: 6.4 µg/mL (≈ 16.4 µM)

Compound: CCn1cc(C(C)=O)c(=O)c2cc(N3CCCCC3)c(Cl)cc21
- MIC [1]: 37.3 µg/mL (≈ 112 µM)
- MIC [2]: 128 µg/mL (≈ 385 µM)
- MIC [3]: 37.3 µg/mL (≈ 112 µM)
- MIC [4]: 35.4 µg/mL (≈ 106 µM)
- MIC [5]: 42.7 µg/mL (≈ 128 µM)
- MIC [6]: 13.3 µg/mL (≈ 40 µM)
- MIC [7]: inactive
- MIC [8]: 171 µg/mL (≈ 513 µM)

Compound: CCn1cc(-c2csc(N)n2)c(=O)c2cc(F)c(N3CCCC3)cc21
- MIC [1]: 107 µg/mL (≈ 298 µM)
- MIC [2]: 17.3 µg/mL (≈ 48.3 µM)
- MIC [3]: 32 µg/mL (≈ 89.3 µM)
- MIC [4]: 53.3 µg/mL (≈ 149 µM)
- MIC [5]: 42.7 µg/mL (≈ 119 µM)
- MIC [6]: 9.3 µg/mL (≈ 25.9 µM)
- MIC [15]: 42.7 µg/mL (≈ 119 µM)
- MIC [8]: 128 µg/mL (≈ 357 µM)
